ChEMBL document CHEMBL2331170, “Synthesis and biological evaluation of novel pyranochalcone derivatives as a new class of microtubule stabilizing agents” (Eur J Med Chem, 2013)
Active and inactive are the calls of the source. The calls are words filed in the database; no cut-off is given here.

Experiments:
[1] = test system: Mus musculus; test: Toxicity in human HepG2 cells xenografted Balb/C mouse assessed as behaviour changes at 2.5 to 10 mg/kg administered every 2 days for 3 weeks; assay type: organism-based; parameters: dose 2.5-10 mg/kg; details: in vivo
Outline: (§1)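 Female Balb/C and nude mice (5–6 weeks) carried right-flank HepG2 xenografts (5 × 10⁶ cells). From ~100 mm³ tumor volume they were dosed at 2.5–10 mg/kg every two days for three weeks, six per group, with saline controls. Toxicity signs and mortality were checked daily. Body weight was measured every two days; feeding and behavior were observed.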

[2] = test system: Mus musculus; test: Toxicity in human HepG2 cells xenografted Balb/C mouse assessed as feeding at 2.5 to 10 mg/kg administered every 2 days for 3 weeks; assay type: organism-based; parameters: dose 2.5-10 mg/kg; details: in vivo; outline: as §1
[3] = test system: Mus musculus; test: Toxicity in human HepG2 cells xenografted Balb/C mouse assessed as weight loss at 2.5 to 10 mg/kg administered every 2 days for 3 weeks; assay type: organism-based; parameters: dose 2.5-10 mg/kg; details: in vivo; outline: as §1
[4] = test system: HepG2; test: Antitumor activity against human HepG2 cells xenografted in Balb/C mouse assessed as tumor growth inhibition rate compound administered every 2 days for 3 weeks measured on day 20; assay type: functional, cell-based
Outline: (§2)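 HepG2 cells (5 × 10⁶/mouse) in HBSS implanted in the right flank of 5–6-week-old female Balb/C and athymic nude mice, six per group. Dosing began once tumors reached ~100 mm³: three weeks at 2.5, 5 or 10 mg/kg every two days, or Taxol 5 mg/kg every four days; controls got physiological saline. Tumor volume = π/6 × length × width². T/C (%) = treated/control tumor volume × 100. Inhibition = (1 − treated/control tumor weight) × 100.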

[5] = test system: HepG2; test: Antitumor activity against human HepG2 cells xenografted in Balb/C mouse assessed as tumor growth inhibition rate at 10 mg/kg administered every 2 days for 3 weeks measured on day 20; assay type: functional; details: read-out: TGI; outline: as §2
[6] = test system: HepG2; test: Antitumor activity against human HepG2 cells xenografted in Balb/C mouse assessed as tumor growth inhibition rate at 5 mg/kg administered every 2 days for 3 weeks measured on day 20; assay type: functional; details: read-out: TGI; outline: as §2
[7] = test system: HepG2; test: Antitumor activity against human HepG2 cells xenografted in Balb/C mouse assessed as tumor growth inhibition rate at 2.5 mg/kg administered every 2 days for 3 weeks measured on day 20; assay type: functional; details: read-out: TGI; outline: as §2
[8] = target: T1, Tubulin (Homo sapiens) (UniProt P68371+Q9H4B7+P0DPH7+P68366+Q13509+Q71U36+P04350+Q3ZCM7+P07437+P68363+Q9BQE3+Q6PEY2+Q13885+Q9BVA1+Q9BUF5); test: Decrease in unassembled tubulin level in human HepG2 cells at 0.1 to 0.5 uM after 24 hrs by Western blot analysis; assay type: cell-based
Outline: (§3)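 HepG2 cells were treated at 0.1 or 0.5 μM for 24 h and washed three times in PBS. They were lysed on ice for 30 min in 20 mM Tris-HCl pH 6.8, 1 mM MgCl₂, 2 mM EGTA, 1 mM PMSF, 1 mM orthovanadate, 0.5% NP-40 and protease inhibitor. Tubulin was immunoblotted with α-tubulin antibody and HRP secondary, with chemiluminescent detection.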

[9] = target: T1, Tubulin (Homo sapiens); test: Increase in polymerized tubulin level in human HepG2 cells at 0.1 to 0.5 uM after 24 hrs by Western blot analysis; assay type: cell-based; outline: as §3
[10] = target: T2, Tubulin (Sus scrofa) (UniProt P02554+P02550); test: Stabilization of purified pig brain tubulin polymerization at 20 uM measured every 30 seconds by spectrophotometry
T2 sequence (P02550 whole entry, looked up): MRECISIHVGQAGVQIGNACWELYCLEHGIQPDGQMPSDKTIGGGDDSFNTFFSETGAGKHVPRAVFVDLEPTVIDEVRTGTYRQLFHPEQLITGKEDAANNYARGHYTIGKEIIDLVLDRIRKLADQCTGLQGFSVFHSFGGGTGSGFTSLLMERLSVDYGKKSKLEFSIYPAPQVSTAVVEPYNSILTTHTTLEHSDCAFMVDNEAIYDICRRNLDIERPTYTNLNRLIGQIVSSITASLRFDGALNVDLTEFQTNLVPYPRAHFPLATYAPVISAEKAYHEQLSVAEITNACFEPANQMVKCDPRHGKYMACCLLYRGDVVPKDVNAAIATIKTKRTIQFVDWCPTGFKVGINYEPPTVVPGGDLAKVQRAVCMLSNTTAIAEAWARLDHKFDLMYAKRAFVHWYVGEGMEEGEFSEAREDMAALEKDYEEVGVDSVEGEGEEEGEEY
T2 sequence (P02554 whole entry, looked up): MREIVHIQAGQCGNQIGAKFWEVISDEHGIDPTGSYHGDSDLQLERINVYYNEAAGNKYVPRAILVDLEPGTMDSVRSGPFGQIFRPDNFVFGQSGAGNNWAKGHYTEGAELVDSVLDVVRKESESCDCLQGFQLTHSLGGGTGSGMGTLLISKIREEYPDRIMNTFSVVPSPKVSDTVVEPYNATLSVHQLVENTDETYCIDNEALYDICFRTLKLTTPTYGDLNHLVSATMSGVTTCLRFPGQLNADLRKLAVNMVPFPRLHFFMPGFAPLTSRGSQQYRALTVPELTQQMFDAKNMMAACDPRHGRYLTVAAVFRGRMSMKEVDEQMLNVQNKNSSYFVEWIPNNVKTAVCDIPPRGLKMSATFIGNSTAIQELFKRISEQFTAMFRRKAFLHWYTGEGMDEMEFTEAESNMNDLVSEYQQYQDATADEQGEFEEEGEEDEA
Outline: (§4)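 It was pre-incubated 5 min with compound (5, 10, 20 μM), Taxol (5, 20 μM) or DMSO. GTP was added to 1 mM final to start assembly, followed as the rise in absorbance at 340 nm at 37 °C.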

[11] = target: T2, Tubulin (Sus scrofa); test: Stabilization of purified pig brain tubulin polymerization at 10 uM measured every 30 seconds by spectrophotometry; outline: as §4
[12] = target: T2, Tubulin (Sus scrofa); test: Stabilization of purified pig brain tubulin polymerization at 5 uM measured every 30 seconds by spectrophotometry; outline: as §4
[13] = target: T2, Tubulin (Sus scrofa); test: Stabilization of purified pig brain tubulin polymerization measured every 30 seconds by spectrophotometry; outline: as §4
[14] = target: T2, Tubulin (Sus scrofa); test: Induction of purified pig brain tubulin depolymerization at 5 to 20 uM measured every 30 seconds by spectrophotometry; outline: as §4
[15] = test system: HepG2; test: Cell cycle arrest in human HepG2 cells assessed as accumulation at G2/M phase at 1 uM after 24 hrs by flow cytometry (reference value: 17.07 %); assay type: functional
[16] = test system: HepG2; test: Cell cycle arrest in human HepG2 cells assessed as accumulation at G2/M phase at 0.2 uM after 24 hrs by flow cytometry (reference value: 17.07 %); assay type: functional
[17] = test system: HepG2; test: Cell cycle arrest in human HepG2 cells assessed as accumulation at G2/M phase at after 24 hrs by flow cytometry; assay type: functional, cell-based
[18] = test system: HepG2; test: Effect on microtubule network in human HepG2 cells assessed as abnormal mitotic spindles at 1 uM after 24 hrs by propidium iodide-FITC-based staining method; assay type: cell-based
Outline: (§5)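 HepG2 cells were treated with 1.0 μM for 24 h. They were washed in PBS, fixed in cold 4% PFA for 10 min and blocked for 1 h in 5% goat serum/0.3% Triton/PBS. Staining used monoclonal anti-α-tubulin overnight at 4 °C, then Alexa Fluor 488 anti-mouse IgG for 30 min at room temperature, with propidium iodide for DNA. Cells were imaged by fluorescence or confocal microscopy.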

[19] = test system: HepG2; test: Effect on microtubule network in human HepG2 cells assessed as multiple tubulin bundles without chromosomes aligned at the metaphase plate with more dispersion of the chromosomes at 1 uM after 24 hrs by propidium iodide-FITC-based staining method; assay type: cell-based; outline: as §5
[20] = Ratio of taxol IC50 to compound IC50 for mouse C26 cells by MTT assay; assay type: functional
[21] = test system: A2780; test: Cytotoxicity against taxol-resistant human A2780 cells by MTT assay; assay type: functional, cell-based
[22] = Cytotoxicity against human MCF7/ADR cells by MTT assay; assay type: functional, cell-based; details: NCI/ADR-RES
[23] = test system: HCT-8; test: Cytotoxicity against taxol-resistant human HCT8 cells by MTT assay; assay type: functional, cell-based
[24] = test system: DU-145; test: Cytotoxicity against human DU145 cells by MTT assay; assay type: functional, cell-based
[25] = Cytotoxicity against human A2780S cells by MTT assay; assay type: functional, cell-based; details: A2780
[26] = test system: PC-3; test: Cytotoxicity against human PC3 cells by MTT assay; assay type: functional, cell-based
[27] = Cytotoxicity against human ES2 cells by MTT assay; assay type: functional, cell-based; details: ES-2
[28] = test system: SK-OV-3; test: Cytotoxicity against human SKOV3 cells by MTT assay; assay type: functional, cell-based
[29] = test system: SK-HEP1; test: Cytotoxicity against human SKHEP1 cells by MTT assay; assay type: functional, cell-based
[30] = test system: MCF7; test: Cytotoxicity against human MCF7 cells by MTT assay; assay type: functional, cell-based
[31] = test system: Bel-7402; test: Cytotoxicity against human Bel7402 cells by MTT assay; assay type: functional, cell-based
[32] = Cytotoxicity against human SPC-A1 cells by MTT assay; assay type: functional, cell-based; details: SPCA1
[33] = Cytotoxicity against human H460 cells by MTT assay; assay type: functional, cell-based; details: NCI-H460
[34] = test system: NCI-H358; test: Cytotoxicity against human NCI-H358 cells by MTT assay; assay type: functional, cell-based
[35] = test system: HT-29; test: Cytotoxicity against human HT-29 cells by MTT assay; assay type: functional, cell-based
[36] = Cytotoxicity against mouse C26 cells by MTT assay; assay type: functional, cell-based
[37] = test system: HCT-15; test: Cytotoxicity against human HCT15 cells by MTT assay; assay type: functional, cell-based
[38] = Cytotoxicity against human LO2 cells by MTT assay; assay type: cell-based; details: L02
Outline: (§6)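 Log-phase cells were diluted to 40,000–50,000 cells/mL in medium with 10% FBS, 2 mM glutamine and antibiotics (37 °C, 5% CO₂). They were seeded in 96-well plates and treated with a range of doses. MTT was added for 4 h, the formazan was dissolved in DMSO, and absorbance was read at 590 nm.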

[39] = test system: A-375; test: Cytotoxicity against human A375 cells by MTT assay; assay type: functional, cell-based; outline: as §6
[40] = test system: K562; test: Cytotoxicity against human K562 cells by MTT assay; assay type: functional, cell-based; outline: as §6
[41] = test system: HepG2; test: Cytotoxicity against human HepG2 cells by MTT assay; assay type: functional, cell-based; outline: as §6
[42] = test system: HepG2; test: Induction of microtubule polymerization in human HepG2 cells at 1 uM after 24 hrs by propidium iodide-FITC-based staining method
[43] = test system: HepG2; test: Antitumor activity against human HepG2 cells xenografted in Balb/C mouse assessed as tumor volume T/C ratio at 5 mg/kg administered every 2 days for 3 weeks measured on day 20 relative to control
[44] = test system: HepG2; test: Antitumor activity against human HepG2 cells xenografted in Balb/C mouse assessed as tumor volume T/C ratio at 10 mg/kg administered every 2 days for 3 weeks measured on day 20 relative to control
[45] = test system: HepG2; test: Antitumor activity against human HepG2 cells xenografted in Balb/C mouse assessed as tumor volume T/C ratio at 2.5 mg/kg administered every 2 days for 3 weeks measured on day 20 relative to control

Which Activity [1] does the source give for `CCC(=O)Oc1cc(/C=C/C(=O)c2ccc(OC)c3c2OC(C)(C)C=C3)ccc1OC` here?
Its Activity is “Non-toxic”.

What about the Activity [2] of the same compound?
The Activity was “Non-toxic”.

And the Activity [3]?
The Activity was “Non-toxic”.

What about the TGI [4] of the same compound?
Its TGI is “Dose-dependent effect”.

And the inhibition in vivo at 10 mg/kg [5]?
The inhibition in vivo at 10 mg/kg was 69.7%.

And the inhibition in vivo at 5 mg/kg [6]?
The inhibition in vivo at 5 mg/kg was 57.6%.

And the inhibition in vivo at 2.5 mg/kg [7]?
Its inhibition in vivo at 2.5 mg/kg is 54.3%.

What about the Activity [8] of the same compound?
The Activity was “Active”.

And the Activity [9]?
Its Activity is “Active”.

And the Activity [10]?
Its Activity is 32%.

And the Activity [11]?
The Activity was 16.3%.

And the Activity [12]?
Its Activity is 10%.

What about the Activity [13] of the same compound?
The Activity was “Dose-dependent effect”.

What about the Activity [14] of the same compound?
Its Activity is “inactive”.

What about the Activity [15] of the same compound?
Its Activity is 76.02%.

And the Activity [16]?
The Activity was 67.76%.

What about the Activity [17] of the same compound?
The Activity was “Dose-dependent effect”.

What about the Activity [18] of the same compound?
The Activity was “Active”.

What about the Activity [19] of the same compound?
The Activity was “Active”.

What about the “Ratio IC50” value [20] of the same compound?
Its value is 3.

What about the IC50 [21] of the same compound?
The IC50 was 1.33 µM.

And the IC50 [22]?
The IC50 was 0.16 µM.

What about the IC50 [23] of the same compound?
The IC50 was 1.69 µM.

What about the IC50 [24] of the same compound?
The IC50 was 0.19 µM.

What about the IC50 [25] of the same compound?
Its IC50 is 0.22 µM.

And the IC50 [26]?
Its IC50 is 0.09 µM.

What about the IC50 [27] of the same compound?
The IC50 was 0.1 µM.

And the IC50 [28]?
The IC50 was 0.35 µM.

And the IC50 [29]?
The IC50 was 0.32 µM.

What about the IC50 [30] of the same compound?
The IC50 was 0.19 µM.

And the IC50 [31]?
Its IC50 is 0.4 µM.

What about the IC50 [32] of the same compound?
Its IC50 is 22.3 µM.

And the IC50 [33]?
Its IC50 is 4.05 µM.

And the IC50 [34]?
Its IC50 is 0.15 µM.

And the IC50 [35]?
Its IC50 is 0.2 µM.

And the IC50 [36]?
The IC50 was 0.31 µM.

What about the IC50 [37] of the same compound?
The IC50 was 0.1 µM.

And the IC50 [38]?
The IC50 was > 10 µM.

What about the IC50 [39] of the same compound?
The IC50 was 0.24 µM.

What about the IC50 [40] of the same compound?
Its IC50 is 0.16 µM.

What about the IC50 [41] of the same compound?
Its IC50 is 0.09 µM.

What about the Activity [42] of the same compound?
The Activity was “Active”.

And the T/C at 5 mg/kg [43]?
The T/C at 5 mg/kg was 32.4%.

What about the T/C at 10 mg/kg [44] of the same compound?
The T/C at 10 mg/kg was 33.9%.

What about the T/C at 2.5 mg/kg [45] of the same compound?
Its T/C at 2.5 mg/kg is 34.9%.
